Source: ChEMBL document CHEMBL4354804, “Discovery of a New Isoxazole-3-hydroxamate-Based Histone Deacetylase 6 Inhibitor SS-208 with Antitumor Activity in Syngeneic Melanoma Mouse Models” (J Med Chem, 2019)
Values belong to the compound of their own block, whether it stands above or below them.

Tests used:
[1] = Cytotoxicity against mouse SM1 cells at 100 nM by ApoTox-Glo triplex assay; format: cell-based; conditions: 0.1 µM
Summary of the method: (§1)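 SM1 cells treated with HDAC inhibitors, with pan-HDACi and assay controls on every plate. ApoTox-Glo triplex readout: viability fluorescence 400Ex/505Em, cytotoxicity fluorescence 485Ex/520Em, then caspase 3/7 reagent read by luminescence for apoptosis.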

[2] = Induction of apoptosis in mouse SM1 cells at 100 nM by caspase3/7 reagent based luminescence assay; format: cell-based; conditions: 0.1 µM; summary of the method: as §1
[3] = tested on: Salmonella typhimurium; assay: Genotoxicity against Salmonella Typhimurium TA1537 assessed as revertant colonies at 0.075 to 250 ug/well in presence of mammalian microsomal enzyme S9 mix by Ames test; format: toxicity, organism-based; conditions: salmonella enterica subsp. enterica serovar typhimurium
[4] = Half life in mouse liver microsomes in presence of NADPH; format: ADME, Microsome
Summary of the method: (§2)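 Liver microsomal stability in mouse and human microsomes with NADPH; half-life in minutes.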

[5] = Half life in human liver microsomes in presence of NADPH; format: ADME, Microsome; summary of the method: as §2
[6] = tested on: Salmonella typhimurium; assay: Genotoxicity against Salmonella Typhimurium TA1537 assessed as revertant colonies at 0.075 to 250 ug/well by Ames test; format: toxicity, organism-based; conditions: salmonella enterica subsp. enterica serovar typhimurium
[7] = tested on: Salmonella typhimurium; assay: Genotoxicity against Salmonella Typhimurium TA97A assessed as revertant colonies at 0.075 to 250 ug/well by Ames test; format: toxicity, organism-based; conditions: salmonella enterica subsp. enterica serovar typhimurium
[8] = species: Homo sapiens; assay: Selectivity index, ratio of IC50 for recombinant full length C-terminal His/FLAG tagged human HDAC1 (1 to 482 residues) expressed in baculovirus infected sf9 insect cells using p53 (379 to 382 residues) derived fluorogenic peptide RHKKAc as substrate preincubated for 5 to 10 mins followed by …
[9] = tested on: Salmonella typhimurium; assay: Genotoxicity against Salmonella Typhimurium TA97A assessed as revertant colonies at 0.075 to 250 ug/well in presence of mammalian microsomal enzyme S9 mix by Ames test; format: toxicity, organism-based; conditions: salmonella enterica subsp. enterica serovar typhimurium
[10] = biological target: T1, Histone deacetylase 1 (Homo sapiens, UniProt Q13547); assay: Inhibition of human recombinant HDAC1 using fluorogenic HDAC substrate by fluorescence assay
T1 sequence (Q13547 whole entry): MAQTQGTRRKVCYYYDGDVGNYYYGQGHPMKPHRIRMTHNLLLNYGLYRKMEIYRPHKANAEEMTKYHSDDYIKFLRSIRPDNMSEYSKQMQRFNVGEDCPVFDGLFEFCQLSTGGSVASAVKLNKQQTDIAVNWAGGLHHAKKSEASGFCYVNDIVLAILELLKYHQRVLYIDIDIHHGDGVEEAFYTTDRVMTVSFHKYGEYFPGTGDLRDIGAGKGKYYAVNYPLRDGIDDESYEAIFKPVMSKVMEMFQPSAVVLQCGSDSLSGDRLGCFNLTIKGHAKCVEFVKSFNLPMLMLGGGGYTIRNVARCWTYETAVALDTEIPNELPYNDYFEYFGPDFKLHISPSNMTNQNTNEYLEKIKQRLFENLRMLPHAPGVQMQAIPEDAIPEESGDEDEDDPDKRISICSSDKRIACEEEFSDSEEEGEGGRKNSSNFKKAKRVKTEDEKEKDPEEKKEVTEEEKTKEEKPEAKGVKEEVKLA
Summary of the method: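 Human full-length recombinant HDAC1 expressed in Sf9 cells via baculovirus. Substrate was the fluorogenic acetylated p53 379-382 peptide RHKKAc (50 µM) in pH 8.0 Tris buffer with NaCl, KCl, MgCl2, BSA and 1% DMSO final. Enzyme and compound were preincubated 5-10 min, then reacted 2 h at 30 °C. Developer plus TSA stopped the reaction; endpoint fluorescence was read.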

[11] = species: Homo sapiens; assay: Selectivity index, ratio of IC50 for inhibition of human recombinant HDAC1 using fluorogenic substrate incubated for 15 mins by fluorescence assay to IC50 for inhibition of human recombinant HDAC6 using fluorogenic substrate incubated for 30 mins by fluorescence assay
[12] = biological target: T2, Protein deacetylase HDAC6 (Homo sapiens, UniProt Q9UBN7); assay: Inhibition of human recombinant HDAC6 using fluorogenic substrate incubated for 30 mins by fluorescence assay
T2 sequence (Q9UBN7 whole entry): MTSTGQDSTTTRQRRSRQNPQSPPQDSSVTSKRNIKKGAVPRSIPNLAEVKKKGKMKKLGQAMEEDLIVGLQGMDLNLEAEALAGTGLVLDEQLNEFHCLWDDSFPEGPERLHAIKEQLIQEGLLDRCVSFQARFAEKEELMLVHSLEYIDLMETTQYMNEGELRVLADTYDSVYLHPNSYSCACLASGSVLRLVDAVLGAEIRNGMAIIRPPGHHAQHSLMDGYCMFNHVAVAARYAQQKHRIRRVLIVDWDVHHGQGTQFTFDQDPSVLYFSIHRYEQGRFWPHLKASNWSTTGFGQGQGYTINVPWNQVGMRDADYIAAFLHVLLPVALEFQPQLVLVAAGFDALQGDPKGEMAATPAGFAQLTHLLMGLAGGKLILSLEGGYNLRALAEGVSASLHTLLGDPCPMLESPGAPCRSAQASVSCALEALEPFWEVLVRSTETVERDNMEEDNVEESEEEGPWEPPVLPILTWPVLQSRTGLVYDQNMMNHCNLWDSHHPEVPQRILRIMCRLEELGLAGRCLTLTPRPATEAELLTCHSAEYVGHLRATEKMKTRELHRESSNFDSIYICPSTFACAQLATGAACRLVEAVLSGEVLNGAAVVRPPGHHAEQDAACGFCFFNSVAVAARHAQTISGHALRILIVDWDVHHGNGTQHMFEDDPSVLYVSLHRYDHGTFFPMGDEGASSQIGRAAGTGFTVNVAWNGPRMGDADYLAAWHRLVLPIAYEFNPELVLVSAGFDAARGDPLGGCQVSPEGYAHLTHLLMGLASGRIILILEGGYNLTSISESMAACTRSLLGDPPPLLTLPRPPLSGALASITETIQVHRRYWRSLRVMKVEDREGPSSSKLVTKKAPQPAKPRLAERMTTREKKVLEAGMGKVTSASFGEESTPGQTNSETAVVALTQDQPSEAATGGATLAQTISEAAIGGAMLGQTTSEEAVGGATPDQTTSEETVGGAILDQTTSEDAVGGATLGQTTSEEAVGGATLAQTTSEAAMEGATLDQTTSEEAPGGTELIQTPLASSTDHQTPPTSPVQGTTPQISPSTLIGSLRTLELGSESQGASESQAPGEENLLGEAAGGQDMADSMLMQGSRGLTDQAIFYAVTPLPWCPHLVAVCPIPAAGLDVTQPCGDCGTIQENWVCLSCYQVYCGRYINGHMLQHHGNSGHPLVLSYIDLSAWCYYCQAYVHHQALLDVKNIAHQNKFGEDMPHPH

[13] = biological target: T1, Histone deacetylase 1; assay: Inhibition of human recombinant HDAC1 using fluorogenic substrate incubated for 15 mins by fluorescence assay
[14] = biological target: T1, Histone deacetylase 1; assay: (§3) Inhibition of recombinant full length C-terminal His/FLAG tagged human HDAC1 (1 to 482 residues) expressed in baculovirus infected sf9 insect cells using p53 (379 to 382 residues) derived fluorogenic peptide RHKKAc as substrate preincubated for 5 to 10 mins followed by substrate addition and further incubated for 2 hrs by fluorescence assay
[15] = biological target: T2, Protein deacetylase HDAC6; assay: as §3, with “N-terminal GST-tagged” for “full length C-terminal His/FLAG tagged”, “HDAC6” for “HDAC1”, “1215” for “482”
[16] = biological target: T3, Histone deacetylase 8 (Homo sapiens, UniProt Q9BY41); assay: Inhibition of recombinant human HDAC8 expressed in HEK293T/17 cells using Boc-Lys(TFA)-AMC as substrate preincubated for 10 mins followed by substrate addition and measured after 30 mins by fluorescence-based assay
T3 sequence (Q9BY41 whole entry): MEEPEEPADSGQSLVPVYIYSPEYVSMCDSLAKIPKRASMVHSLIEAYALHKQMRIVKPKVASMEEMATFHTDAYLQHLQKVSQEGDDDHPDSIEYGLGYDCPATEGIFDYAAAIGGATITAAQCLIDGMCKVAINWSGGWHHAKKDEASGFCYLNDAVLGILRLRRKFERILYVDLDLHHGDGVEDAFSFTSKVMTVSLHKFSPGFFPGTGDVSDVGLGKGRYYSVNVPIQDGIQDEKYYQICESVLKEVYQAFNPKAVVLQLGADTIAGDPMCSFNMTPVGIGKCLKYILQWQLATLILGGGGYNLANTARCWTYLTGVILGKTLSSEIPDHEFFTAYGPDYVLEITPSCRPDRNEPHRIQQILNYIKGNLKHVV
Summary of the method: (§4)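 Human HDACs expressed as Strep-tagged fusions in transiently transfected HEK293/T17 cells, purified by Strep-Tactin. Substrate at 10 µM: Ac-GAK(Ac)-AMC for HDAC1/6, Boc-Lys(TFA)-AMC for the others. Reaction 30 min at 37 °C, trypsin stop, fluorescence 365/440 nm. 10-point 3-fold series from 100 µM, mean of two experiments.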

[17] = biological target: T1, Histone deacetylase 1; assay: Inhibition of recombinant human HDAC1 expressed in HEK293T/17 cells using Ac-GAK(Ac)-AMC as substrate preincubated for 10 mins followed by substrate addition and measured after 30 mins by fluorescence-based assay; summary of the method: as §4
[18] = biological target: Histone deacetylase 5 (Homo sapiens, UniProt Q9UQL6); assay: Inhibition of recombinant human HDAC5 expressed in HEK293T/17 cells using Boc-Lys(TFA)-AMC as substrate preincubated for 10 mins followed by substrate addition and measured after 30 mins by fluorescence-based assay; summary of the method: as §4
Histone deacetylase 5, sequence (Q9UQL6 whole entry): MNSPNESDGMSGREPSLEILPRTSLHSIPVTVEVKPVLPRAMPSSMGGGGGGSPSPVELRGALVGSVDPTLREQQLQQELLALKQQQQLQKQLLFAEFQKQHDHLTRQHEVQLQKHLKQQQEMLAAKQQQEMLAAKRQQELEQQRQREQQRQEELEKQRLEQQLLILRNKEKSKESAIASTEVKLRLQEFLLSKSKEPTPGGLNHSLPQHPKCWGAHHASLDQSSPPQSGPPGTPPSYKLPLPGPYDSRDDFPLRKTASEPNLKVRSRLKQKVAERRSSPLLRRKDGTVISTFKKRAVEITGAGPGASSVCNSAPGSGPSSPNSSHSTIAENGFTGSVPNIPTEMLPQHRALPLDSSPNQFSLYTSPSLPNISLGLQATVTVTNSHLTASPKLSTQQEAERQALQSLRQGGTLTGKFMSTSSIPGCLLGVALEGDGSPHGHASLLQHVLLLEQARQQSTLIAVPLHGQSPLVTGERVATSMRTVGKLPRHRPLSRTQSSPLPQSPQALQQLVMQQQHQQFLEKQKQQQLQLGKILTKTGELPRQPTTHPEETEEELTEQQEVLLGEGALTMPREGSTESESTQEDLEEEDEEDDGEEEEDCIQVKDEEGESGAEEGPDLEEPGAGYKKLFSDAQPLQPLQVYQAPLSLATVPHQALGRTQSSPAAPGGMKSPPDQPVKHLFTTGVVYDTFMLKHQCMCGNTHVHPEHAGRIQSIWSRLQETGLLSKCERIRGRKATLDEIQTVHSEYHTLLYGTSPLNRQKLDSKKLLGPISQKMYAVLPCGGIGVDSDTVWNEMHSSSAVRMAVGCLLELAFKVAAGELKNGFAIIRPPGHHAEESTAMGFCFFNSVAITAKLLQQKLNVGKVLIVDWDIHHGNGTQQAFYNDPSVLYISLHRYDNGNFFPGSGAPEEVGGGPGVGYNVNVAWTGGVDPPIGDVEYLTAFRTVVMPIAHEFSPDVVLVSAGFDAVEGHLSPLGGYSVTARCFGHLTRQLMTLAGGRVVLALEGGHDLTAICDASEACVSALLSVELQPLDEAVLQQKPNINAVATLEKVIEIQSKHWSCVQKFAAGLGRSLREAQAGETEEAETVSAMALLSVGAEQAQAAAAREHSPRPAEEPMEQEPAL

[19] = biological target: T4, Histone deacetylase 11 (Homo sapiens, UniProt Q96DB2); assay: Inhibition of recombinant human HDAC11 expressed in HEK293T/17 cells using Boc-Lys(TFA)-AMC as substrate preincubated for 10 mins followed by substrate addition and measured after 30 mins by fluorescence-based assay; summary of the method: as §4
T4 sequence (Q96DB2 whole entry): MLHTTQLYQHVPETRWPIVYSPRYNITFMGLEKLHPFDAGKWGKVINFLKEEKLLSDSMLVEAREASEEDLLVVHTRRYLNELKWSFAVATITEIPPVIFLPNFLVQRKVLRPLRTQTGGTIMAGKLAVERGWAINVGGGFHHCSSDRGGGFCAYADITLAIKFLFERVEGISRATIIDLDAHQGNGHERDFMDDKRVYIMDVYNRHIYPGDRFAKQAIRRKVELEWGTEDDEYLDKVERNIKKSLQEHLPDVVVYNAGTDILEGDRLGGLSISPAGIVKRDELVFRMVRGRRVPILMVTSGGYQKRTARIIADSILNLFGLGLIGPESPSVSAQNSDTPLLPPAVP

[20] = biological target: Histone deacetylase 4 (Homo sapiens, UniProt P56524); assay: Inhibition of recombinant human HDAC4 expressed in HEK293T/17 cells using Boc-Lys(TFA)-AMC as substrate preincubated for 10 mins followed by substrate addition and measured after 30 mins by fluorescence-based assay; summary of the method: as §4
Histone deacetylase 4, sequence (P56524 whole entry): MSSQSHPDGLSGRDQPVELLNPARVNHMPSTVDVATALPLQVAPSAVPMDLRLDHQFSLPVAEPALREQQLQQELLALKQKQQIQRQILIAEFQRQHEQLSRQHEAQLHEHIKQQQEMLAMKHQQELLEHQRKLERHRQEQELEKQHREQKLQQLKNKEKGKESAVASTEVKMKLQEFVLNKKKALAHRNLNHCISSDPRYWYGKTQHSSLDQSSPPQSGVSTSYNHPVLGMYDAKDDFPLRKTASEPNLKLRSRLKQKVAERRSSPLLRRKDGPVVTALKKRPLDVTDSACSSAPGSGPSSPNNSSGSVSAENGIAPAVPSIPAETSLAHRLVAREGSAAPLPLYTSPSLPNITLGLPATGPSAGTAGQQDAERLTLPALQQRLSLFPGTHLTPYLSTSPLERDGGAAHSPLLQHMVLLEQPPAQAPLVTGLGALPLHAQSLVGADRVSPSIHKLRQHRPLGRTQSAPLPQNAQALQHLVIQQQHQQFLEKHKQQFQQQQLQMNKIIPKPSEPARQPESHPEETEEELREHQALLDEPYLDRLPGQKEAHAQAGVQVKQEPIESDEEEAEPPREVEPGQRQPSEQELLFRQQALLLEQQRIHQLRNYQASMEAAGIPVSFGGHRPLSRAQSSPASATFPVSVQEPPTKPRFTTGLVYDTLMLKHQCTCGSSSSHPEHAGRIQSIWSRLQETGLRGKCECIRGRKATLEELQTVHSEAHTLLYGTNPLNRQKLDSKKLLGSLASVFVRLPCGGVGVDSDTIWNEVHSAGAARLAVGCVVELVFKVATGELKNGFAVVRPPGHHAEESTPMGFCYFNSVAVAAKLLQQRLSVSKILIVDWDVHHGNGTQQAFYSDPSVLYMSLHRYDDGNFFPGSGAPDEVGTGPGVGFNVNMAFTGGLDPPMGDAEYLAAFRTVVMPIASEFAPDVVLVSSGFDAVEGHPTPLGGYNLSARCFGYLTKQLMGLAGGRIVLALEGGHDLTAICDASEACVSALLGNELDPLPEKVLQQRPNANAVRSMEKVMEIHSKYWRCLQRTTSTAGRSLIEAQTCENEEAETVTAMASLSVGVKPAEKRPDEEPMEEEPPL

[21] = biological target: T2, Protein deacetylase HDAC6; assay: Inhibition of recombinant human HDAC6 expressed in HEK293T/17 cells using Ac-GAK(Ac)-AMC as substrate preincubated for 10 mins followed by substrate addition and measured after 30 mins by fluorescence-based assay
[22] = biological target: Histone deacetylase 9 (Homo sapiens, UniProt Q9UKV0); assay: Inhibition of recombinant human HDAC9 expressed in HEK293T/17 cells using Boc-Lys(TFA)-AMC as substrate preincubated for 10 mins followed by substrate addition and measured after 30 mins by fluorescence-based assay; summary of the method: as §4
Histone deacetylase 9, sequence (Q9UKV0 whole entry): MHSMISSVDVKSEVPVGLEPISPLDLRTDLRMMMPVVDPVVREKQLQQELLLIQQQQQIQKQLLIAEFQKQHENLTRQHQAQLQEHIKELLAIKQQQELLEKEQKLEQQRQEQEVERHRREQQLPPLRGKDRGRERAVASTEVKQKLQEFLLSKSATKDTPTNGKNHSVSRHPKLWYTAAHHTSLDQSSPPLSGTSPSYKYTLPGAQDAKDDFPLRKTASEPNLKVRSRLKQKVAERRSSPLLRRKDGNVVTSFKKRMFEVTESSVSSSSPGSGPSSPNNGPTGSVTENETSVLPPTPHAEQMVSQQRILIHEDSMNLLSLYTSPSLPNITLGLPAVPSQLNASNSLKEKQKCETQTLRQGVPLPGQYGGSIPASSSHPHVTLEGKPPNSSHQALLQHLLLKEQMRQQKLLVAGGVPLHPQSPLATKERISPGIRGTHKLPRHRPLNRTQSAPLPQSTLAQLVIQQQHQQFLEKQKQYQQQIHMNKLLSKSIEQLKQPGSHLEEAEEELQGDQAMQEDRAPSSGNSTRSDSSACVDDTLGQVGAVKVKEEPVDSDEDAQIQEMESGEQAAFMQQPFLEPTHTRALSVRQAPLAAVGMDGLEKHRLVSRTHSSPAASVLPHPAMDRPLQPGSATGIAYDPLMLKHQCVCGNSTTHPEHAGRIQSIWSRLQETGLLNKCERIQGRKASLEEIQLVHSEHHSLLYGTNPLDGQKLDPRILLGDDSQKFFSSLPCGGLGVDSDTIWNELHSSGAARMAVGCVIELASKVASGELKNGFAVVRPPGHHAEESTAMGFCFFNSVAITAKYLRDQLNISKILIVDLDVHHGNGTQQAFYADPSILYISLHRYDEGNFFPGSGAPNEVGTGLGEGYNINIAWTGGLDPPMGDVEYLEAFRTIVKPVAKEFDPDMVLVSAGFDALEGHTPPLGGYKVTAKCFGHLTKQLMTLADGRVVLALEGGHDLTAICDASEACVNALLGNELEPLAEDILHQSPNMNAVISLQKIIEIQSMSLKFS

Compound: Cc1[nH]c2ccccc2c1CCNCc1ccc(/C=C/C(=O)NO)cc1 [PANOBINOSTAT]
Activity [1]: Toxic
Activity [2]: Toxic

Compound: CN(Cc1ccc(C(=O)NO)cc1F)CC12CC3CC(CC(C3)C1)C2
IC50 [10]: > 1000 nM

Second part, led by results:

half-life [4]: 16 min
half-life [5]: 85 min
Compound: CC(C)(C)OC(=O)Nc1ccc(-c2cc(C(=O)NCCc3cc(C(=O)NO)no3)no2)cc1
Activity [3]: Non-Toxic
Activity [6]: Non-Toxic
Activity [7]: Non-Toxic
Ratio IC50 [8]: 2820
Activity [9]: Non-Toxic

Ratio IC50 [11]: 535
IC50 [12]: 14 nM
IC50 [13]: 7.5 µM
Compound: O=C(NO)c1ccc(CNCc2csc3ccccc23)cc1

IC50 [14]: 200 nM
IC50 [15]: 28 nM
IC50 [16]: 920 nM
IC50 [17]: 34 nM
IC50 [18]: 3.12 µM
IC50 [19]: 1050 nM
IC50 [20]: 3.53 µM
IC50 [21]: 2 nM
IC50 [22]: 3.07 µM
Compound: O=C(NO)c1ccc(CNC(=O)c2ccc(Cl)c(Cl)c2)cc1
